{
  "source": "paper PMC4178936",
  "about": "(The Journal of General Physiology, 2014)",
  "key": {"ΔF508 CFTR": {"tested_on": "ΔF508 CFTR", "settings": "in vitro, cited from earlier work"}, "K1250A CFTR [1]": {"target": "T1, K1250A CFTR (Homo sapiens, UniProt P13569, K1250A)", "T1 sequence (P13569 whole entry K1250A)": "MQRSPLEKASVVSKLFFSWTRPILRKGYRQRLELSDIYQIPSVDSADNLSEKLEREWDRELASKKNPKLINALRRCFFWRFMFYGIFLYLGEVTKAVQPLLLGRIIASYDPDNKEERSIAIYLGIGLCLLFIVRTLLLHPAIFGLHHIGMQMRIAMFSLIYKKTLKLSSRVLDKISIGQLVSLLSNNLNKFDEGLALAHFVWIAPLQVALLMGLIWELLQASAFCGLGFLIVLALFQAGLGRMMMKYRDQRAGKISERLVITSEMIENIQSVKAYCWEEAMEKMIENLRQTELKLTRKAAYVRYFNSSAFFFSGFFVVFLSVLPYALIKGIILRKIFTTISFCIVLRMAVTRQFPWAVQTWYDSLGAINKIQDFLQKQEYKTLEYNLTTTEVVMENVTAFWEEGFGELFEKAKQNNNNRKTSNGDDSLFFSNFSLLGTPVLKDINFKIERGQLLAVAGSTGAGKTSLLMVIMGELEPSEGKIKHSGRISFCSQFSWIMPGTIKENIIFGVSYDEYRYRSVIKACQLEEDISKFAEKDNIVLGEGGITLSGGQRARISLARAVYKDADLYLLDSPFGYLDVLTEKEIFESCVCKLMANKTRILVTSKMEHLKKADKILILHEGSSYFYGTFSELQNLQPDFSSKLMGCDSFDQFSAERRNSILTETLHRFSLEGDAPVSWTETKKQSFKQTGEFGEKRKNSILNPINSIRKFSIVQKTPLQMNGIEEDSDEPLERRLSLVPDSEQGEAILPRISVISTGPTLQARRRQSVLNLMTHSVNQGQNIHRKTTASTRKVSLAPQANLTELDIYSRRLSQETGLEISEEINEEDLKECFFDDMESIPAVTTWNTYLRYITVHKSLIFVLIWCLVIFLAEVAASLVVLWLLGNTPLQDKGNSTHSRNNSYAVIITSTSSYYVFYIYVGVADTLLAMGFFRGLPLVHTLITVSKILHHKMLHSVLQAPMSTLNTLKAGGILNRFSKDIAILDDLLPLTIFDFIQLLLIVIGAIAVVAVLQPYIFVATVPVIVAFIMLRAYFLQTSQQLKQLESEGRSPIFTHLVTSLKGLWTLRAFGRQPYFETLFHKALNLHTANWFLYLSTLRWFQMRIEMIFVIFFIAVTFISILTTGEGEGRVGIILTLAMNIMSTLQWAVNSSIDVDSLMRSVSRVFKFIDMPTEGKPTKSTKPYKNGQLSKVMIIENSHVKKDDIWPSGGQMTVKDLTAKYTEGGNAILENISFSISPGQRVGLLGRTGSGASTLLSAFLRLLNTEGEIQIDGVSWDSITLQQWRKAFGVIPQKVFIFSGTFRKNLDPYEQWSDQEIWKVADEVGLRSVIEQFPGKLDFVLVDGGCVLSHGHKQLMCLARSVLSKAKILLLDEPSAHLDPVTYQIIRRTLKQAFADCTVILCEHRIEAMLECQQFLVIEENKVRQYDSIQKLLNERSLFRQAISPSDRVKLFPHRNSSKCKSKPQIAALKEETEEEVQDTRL", "test": "Macroscopic nonhydrolytic closing rate of K1250A CFTR after ATP removal", "format": "biochemical", "method_in_brief": "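Nonhydrolytic closure of K1250A CFTR was studied in inside-out oocyte patches at 25°C, with channels gating in 10 mM MgATP after PKA prephosphorylation. The rate was the inverse of a single-exponential fit to current decay after ATP removal, normalized to same-patch control. Parent-compound series was recorded at −40 mV, fragment series at −20 mV. Mean ± SEM of at least five.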"}, "WT CFTR [2]": {"target": "T2, WT CFTR (Homo sapiens, UniProt P13569)", "T2 sequence (P13569 whole entry)": "as the sequence (P13569 whole entry K1250A) above, with A1250K counted along it", "test": "Macroscopic", "format": "biochemical", "method_in_brief": "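Human WT CFTR from cRNA (0.1–10 ng) was expressed in Xenopus oocytes; excised inside-out patches at 25°C, NMDG-Cl solutions, bath pH 7.1. Channels were prephosphorylated with 300 nM PKA catalytic subunit and gated in 2 mM MgATP ± test compound. Current decay after sudden ATP removal was fitted to a single exponential (rate = 1/τ), normalized to same-patch control and rescaled by pooled control mean. Mean ± SEM, n ≥ 5.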"}, "E1371S CFTR [3]": {"target": "T3, E1371S CFTR (Homo sapiens, UniProt P13569, E1371S)", "T3 sequence (P13569 whole entry E1371S)": "as the sequence (P13569 whole entry K1250A) above, with A1250K, E1371S counted along it", "format": "biochemical", "settings": "80 mM MOPS−; −120 mV", "method_in_brief": "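E1371S CFTR channels were locked open in inside-out oocyte patches at 25°C, phosphorylated by PKA or endogenously. After ATP removal, test compound was applied briefly with or without 80 mM MOPS− (MOPS solutions pH 7.2, ~50% ionized). Fractional current = quasi-steady current in drug ÷ mean of pre- and post-exposure currents. Apparent KI was taken from dose–response fits. Mean ± SEM, n ≥ 5.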"}, "E1371S CFTR [4]": {"target": "T3, E1371S CFTR", "settings": "read-out: apparent KI for pore block; −120 mV; ref Csanády and Töröcsik, 2014; cited from earlier work"}, "WT CFTR [5]": {"target": "T2, WT CFTR", "test": "Steady-state macroscopic WT CFTR currents", "format": "biochemical"}, "K1250A CFTR [6]": {"target": "T1, K1250A CFTR", "test": "Macroscopic pore-block/permeation assay on locked-open K1250A CFTR currents", "format": "biochemical", "settings": "for fractional current of locked-open K1250A CFTR: 210 µM NPPB, 32 mM 3NB, 20 mM 3PP", "method_in_brief": "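K1250A channels were locked open by removing 10 mM MgATP, in inside-out oocyte patches at 25°C, −80 and 60 mV. Test compounds were applied briefly alone or pairwise (head fragment 32 mM, tail fragment 20 mM, parent 210 µM). Tail stock 50 mM was titrated with sulfuric acid (~0.45 mol/mol), so sulfate 1–20 mM was tested separately. Fractional current = quasi-steady drug current ÷ mean pre/post current. Apparent KI came from dose–response fits.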"}, "K1250A CFTR [7]": {"target": "T1, K1250A CFTR", "test": "Steady-state versus locked-open K1250A CFTR currents", "format": "biochemical", "settings": "32 mM 3NB, 20 mM 3PP; 10 mM ATP; −20 mV", "method_in_brief": "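K1250A CFTR was recorded at −20 mV in 10 mM ATP, 25°C. Head (32 mM) or tail (20 mM) fragment was applied for long periods to channels gating at steady state (I/Icontrol), and briefly to locked-open channels after ATP removal (i/icontrol). Po change = (I/Icontrol)/(i/icontrol).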"}, "CFTR pore-binding site": {"target": "CFTR pore-binding site (Homo sapiens, UniProt P13569, K1250A)", "sequence (P13569 whole entry K1250A)": "as the sequence (P13569 whole entry K1250A) above", "test": "Estimated dissociation constants and free enthalpies of binding in the pore", "format": "biochemical", "settings": "Kd(0) estimate for binding in the pore"}, "CFTR gating site": {"target": "CFTR gating site (Homo sapiens, UniProt P13569)", "sequence (P13569 whole entry)": "as the sequence (P13569 whole entry K1250A) above, with A1250K counted along it", "format": "biochemical", "method_in_brief": "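Gating-site Kd was taken as the apparent K1/2 for stimulation of WT CFTR open probability at −80 mV, from Hill fits to Po dose–response curves, with binding assumed voltage independent. ΔG°binding = kT·ln(Kd).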"}, "WT CFTR [8]": {"target": "T2, WT CFTR", "test": "Single-channel steady-state kinetic analysis of WT CFTR", "format": "biochemical", "settings": "20 mM 3PP, −80 mV", "method_in_brief": "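Steady-state WT CFTR gating was recorded after PKA prephosphorylation, in 2 mM ATP at −80 mV and 25°C. Patches held one active channel for the 32 mM head fragment, or one to four for the 20 mM tail fragment. Traces were filtered at 100 Hz (control, tail) or 50 Hz (head) and idealized by half-amplitude threshold. Events were fitted by maximum likelihood to a closed-open-blocked scheme (dead times 4 and 6 ms), yielding τb and τib.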"}},
  "note": "Read-outs that look alike come from different tables or passages of the source.",
  "data": [
    {"smiles": "CC(C)(C)c1cc(C(C)(C)C)c(NC(=O)c2c[nH]c3ccccc3c2=O)cc1O", "note": "[VX-770]", "values": [
      {"measurement": "stimulation of ΔF508 CFTR currents", "setting": "ΔF508 CFTR; ref Kopeikin et al., 2014", "value": "10–20 fold"},
      {"measurement": "stimulation of ΔF508 CFTR currents", "setting": "ΔF508 CFTR; ref Van Goor et al., 2009", "value": "~5", "unit": "fold"}
    ]},
    {"smiles": "O=S(=O)(O)CCCN1CCOCC1", "note": "[MOPS^−, reference compound]", "values": [
      {"measurement": "effect on K1250A closing rate", "setting": "K1250A CFTR [1]; 80 mM MOPS−, −40 mV", "value": "neither affected K1250A closing rate"},
      {"measurement": "effect on WT CFTR closing rate", "setting": "WT CFTR [2]; 80 mM MOPS−, −120 mV", "value": "little affected"},
      {"measurement": "reduction of macroscopic current through locked-open E1371S channels", "setting": "E1371S CFTR [3]", "value": "~90", "unit": "%"},
      {"measurement": "Ki", "setting": "E1371S CFTR [4]", "value": 8.3, "unit": "mM"}
    ]},
    {"smiles": "O=S(=O)(O)O", "note": "[sulfate]", "values": [
      {"measurement": "effect on WT CFTR open probability / gating", "setting": "WT CFTR [5]; 10 mM sulfate", "value": "little effect"},
      {"measurement": "effect on WT CFTR closing rate", "setting": "WT CFTR [2]; 10 mM sulfate", "value": "did not affect WT CFTR closing rate"},
      {"measurement": "effect on locked-open channel currents", "setting": "K1250A CFTR [6]; 60 mV", "value": "did not affect locked-open channel currents"},
      {"measurement": "sulfate concentration yielding maximal pore block", "setting": "K1250A CFTR [6]; −80 mV, anomalous dose dependence", "value": "~5", "unit": "mM"}
    ]},
    {"smiles": "NCCCc1ccccc1", "note": "[3PP, 3-phenylpropylamine]", "values": [
      {"measurement": "effect on Po of K1250A CFTR", "setting": "K1250A CFTR [7]", "value": "no change in Po"},
      {"measurement": "Kd", "setting": "CFTR pore-binding site; assuming z = 0.1", "value": 12.6, "unit": "mM"},
      {"measurement": "Kd", "setting": "CFTR pore-binding site; assuming z = 0.2", "value": 16, "unit": "mM"},
      {"measurement": "Kd", "setting": "CFTR pore-binding site; assuming z = 0.5", "value": 32, "unit": "mM"},
      {"measurement": "stimulation of open probability for WT CFTR", "setting": "WT CFTR [5]; high concentrations, −80 mV, macroscopic", "value": "two- to threefold"},
      {"measurement": "acceleration of K1250A closing rate", "setting": "K1250A CFTR [1]; 20 mM 3PP, −20 mV", "value": "~20", "unit": "%"},
      {"measurement": "slowing of WT CFTR hydrolytic closing rate", "setting": "WT CFTR [2]; 20 mM 3PP-sulfate, −80 mV", "value": "~2.5", "unit": "fold"},
      {"measurement": "Kd", "setting": "CFTR gating site", "value": 6, "unit": "mM"},
      {"measurement": "effects on unitary currents", "setting": "K1250A CFTR [6]; 20 mM 3PP-sulfate", "value": "~10", "unit": "%"},
      {"measurement": "fractional current of locked-open K1250A CFTR", "setting": "K1250A CFTR [6]; 60 mV", "value": "~1.11"},
      {"measurement": "EC50", "setting": "K1250A CFTR [6]; K1/2 for enhancement of locked-open K1250A current, 60 mV, tentative Hill fit", "value": "~10", "unit": "mM"},
      {"measurement": "enhancement of the rate of ion flow through locked-open K1250A channels", "setting": "K1250A CFTR [6]; positive voltages (60 mV), high 3PP concentrations", "value": "~10", "unit": "%"},
      {"measurement": "fractional current of locked-open K1250A CFTR", "setting": "K1250A CFTR [6]; −80 mV", "value": "~0.91"},
      {"measurement": "effect on unitary current amplitude", "setting": "WT CFTR [8]", "value": "little affected unitary current amplitude"},
      {"measurement": "effect on mean burst duration τb", "setting": "WT CFTR [8]; 32 mM 3NB, 2 mM ATP", "value": "prolonged τb"},
      {"measurement": "effect on mean interburst duration τib", "setting": "WT CFTR [8]; 32 mM 3NB, 2 mM ATP", "value": "did not affect τib"},
      {"measurement": "stimulation of single-channel Po", "setting": "WT CFTR [8]; 32 mM 3NB, 2 mM ATP", "value": "twofold"}
    ]}
  ]
}
